Reference: ChEMBL document CHEMBL1153845, “New derivatives of 3,5-substituted-1,4,2-dioxazoles: synthesis and activity against Entamoeba histolytica” (Eur J Med Chem, 2009)

How the values were obtained:
[1] = Cytotoxicity against HEK cells after 44 hrs by MTT assay; assay type: cell-based; details: Homo sapiens, HEK293, 44 h
In short: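 Transformed human kidney epithelial (Graham) cells kept at 37 °C in 5% CO₂. Trypsinized cells at 0.5 million cells/ml plated with compounds for 44 h, then 2 mM MTT for a further 4 h. Formazan dissolved in DMSO, absorbance 540 nm with 690 nm reference, % viability vs controls. Three independent experiments.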

[2] = Safety index, ratio of IC50 for HEK cells to IC50 for Entamoeba histolytica HM-1:IMSS; assay type: toxicity, cell-based, HEK293; details: human, HEK cells (versus Entamoeba histolytica HM-1:IMSS); read-out: Ratio IC50
Entamoeba histolytica = assay: Antiamnesic activity against Entamoeba histolytica HM-1:IMSS after 72 hrs by trypan blue exclusion assay; assay type: functional, organism-based
In short: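 Microdilution in TYIS-33 medium, trophozoites counted by haemocytometer with trypan blue viability check, 1.7 × 10⁴ organisms/well. Plates gassed with N₂ 10 min, 37 °C for 72 h. Washed with 0.9% NaCl, methanol-fixed, eosin-stained, dye released with 0.1 N NaOH, OD 490 nm. % inhibition vs log dose, IC50 by linear regression. Metronidazole standard. Three independent experiments.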

[3] = in the assay text read “Antiamoebic” for “Antiamnesic”

SMILES: CC1(c2ccc(Cl)cc2)ON=C(c2ccc(Cl)cc2)O1 (stereo unspecified)
- IC50 [1]: > 100 µM
- selectivity ratio [2]: > 55.5
- IC50 (Entamoeba histolytica): > 1.8 µM

SMILES: CC1(c2cccc(Br)c2)ON=C(c2ccc(Cl)cc2)O1 (stereo unspecified)
- IC50 [1]: > 100 µM
- selectivity ratio [2]: > 55.5
- IC50 (Entamoeba histolytica): > 1.8 µM

SMILES: CCC1(c2cccc(Br)c2)ON=C(c2cccc(Cl)c2)O1 (stereo unspecified)
- IC50 [1]: > 100 µM
- selectivity ratio [2]: > 55.5
- IC50 (Entamoeba histolytica): > 1.8 µM

SMILES: CC1(c2ccc(Cl)cc2)ON=C(c2ccccc2Cl)O1 (stereo unspecified)
- IC50 [1]: > 100 µM
- selectivity ratio [2]: > 55.5
- IC50 (Entamoeba histolytica): > 1.8 µM

SMILES: Cc1ccc(C2ON=C(c3cccc(Cl)c3)O2)cc1 (stereo unspecified)
- IC50 [1]: > 100 µM
- selectivity ratio [2]: > 55.5
- IC50 (Entamoeba histolytica; [3]): > 1.8 µM

SMILES: CC1(c2ccccn2)ON=C(c2cccc(Cl)c2)O1 (stereo unspecified)
- IC50 [1]: > 100 µM
- selectivity ratio [2]: > 57.8
- IC50 (Entamoeba histolytica): 1.73 µM

SMILES: CCC1(c2cccc(Cl)c2)ON=C(c2cccc(Cl)c2)O1 (stereo unspecified)
- IC50 [1]: > 100 µM
- selectivity ratio [2]: > 55.5
- IC50 (Entamoeba histolytica): > 1.8 µM

SMILES: CC1(c2ccccn2)ON=C(c2ccccc2Cl)O1 (stereo unspecified)
- IC50 [1]: > 100 µM
- selectivity ratio [2]: > 61.7
- IC50 (Entamoeba histolytica): 1.62 µM

SMILES: Cc1ncc([N+](=O)[O-])n1CCO [METRONIDAZOLE]
- IC50 [1]: > 100 µM
- selectivity ratio [2]: > 55.5

SMILES: CCC1(c2cccc(Br)c2)ON=C(c2ccc(Cl)cc2)O1 (stereo unspecified)
- IC50 [1]: > 100 µM
- selectivity ratio [2]: > 55.5
- IC50 (Entamoeba histolytica): > 1.8 µM

SMILES: Clc1ccc(C2ON=C(c3cccc(Cl)c3)O2)cc1 (stereo unspecified)
- IC50 [1]: > 100 µM
- selectivity ratio [2]: > 141
- IC50 (Entamoeba histolytica; [3]): 0.71 µM

SMILES: Clc1ccc(C2ON=C(c3ccccc3Cl)O2)cc1 (stereo unspecified)
- IC50 [1]: > 100 µM
- selectivity ratio [2]: > 196
- IC50 (Entamoeba histolytica): 0.51 µM

SMILES: Clc1ccc(C2=NOC(c3ccc(Cl)cc3)O2)cc1 (stereo unspecified)
- IC50 [1]: > 100 µM
- selectivity ratio [2]: > 189
- IC50 (Entamoeba histolytica; [3]): 0.53 µM

SMILES: CCc1ccc(C2ON=C(c3ccccc3Cl)O2)cc1 (stereo unspecified)
- IC50 [1]: > 100 µM
- selectivity ratio [2]: > 55.5
- IC50 (Entamoeba histolytica): > 1.8 µM

SMILES: CC1(c2ccc(Cl)cc2)ON=C(c2cccc(Cl)c2)O1 (stereo unspecified)
- IC50 [1]: > 100 µM
- selectivity ratio [2]: > 55.5
- IC50 (Entamoeba histolytica; [3]): > 1.8 µM

SMILES: Clc1ccc(C2=NOC(c3cccc(Cl)c3)O2)cc1 (stereo unspecified)
- IC50 [1]: > 100 µM
- selectivity ratio [2]: > 116
- IC50 (Entamoeba histolytica; [3]): 0.86 µM

SMILES: Clc1ccccc1C1=NOC(c2ccccc2Cl)O1 (stereo unspecified)
- IC50 [1]: > 100 µM
- selectivity ratio [2]: > 244
- IC50 (Entamoeba histolytica): 0.41 µM

SMILES: CC1(c2ccccn2)ON=C(c2ccc(Cl)cc2)O1 (stereo unspecified)
- IC50 [1]: > 100 µM
- selectivity ratio [2]: > 63.3
- IC50 (Entamoeba histolytica): 1.58 µM

SMILES: CCC1(c2cccc(Cl)c2)ON=C(c2ccc(Cl)cc2)O1 (stereo unspecified)
- IC50 [1]: > 100 µM
- selectivity ratio [2]: > 55.5
- IC50 (Entamoeba histolytica): > 1.8 µM

SMILES: Clc1cccc(C2=NOC(c3ccccc3Cl)O2)c1 (stereo unspecified)
- IC50 [1]: > 100 µM
- selectivity ratio [2]: > 161
- IC50 (Entamoeba histolytica; [3]): 0.62 µM

SMILES: CCc1ccc(C2ON=C(c3cccc(Cl)c3)O2)cc1 (stereo unspecified)
- IC50 [1]: > 100 µM
- selectivity ratio [2]: > 55.5
- IC50 (Entamoeba histolytica; [3]): > 1.8 µM

SMILES: CCc1ccc(C2ON=C(c3ccc(Cl)cc3)O2)cc1 (stereo unspecified)
- IC50 [1]: > 100 µM
- selectivity ratio [2]: > 55.5
- IC50 (Entamoeba histolytica): > 1.8 µM

SMILES: CCC1(c2cccc(Br)c2)ON=C(c2ccccc2Cl)O1 (stereo unspecified)
- IC50 [1]: > 100 µM
- selectivity ratio [2]: > 55.5
- IC50 (Entamoeba histolytica): > 1.8 µM

SMILES: Cc1ccc(C2ON=C(c3ccc(Cl)cc3)O2)cc1 (stereo unspecified)
- IC50 [1]: > 100 µM
- selectivity ratio [2]: > 55.5
- IC50 (Entamoeba histolytica): > 1.8 µM

SMILES: Cc1ccc(C2ON=C(c3ccccc3Cl)O2)cc1 (stereo unspecified)
- IC50 [1]: > 100 µM
- selectivity ratio [2]: > 55.5
- IC50 (Entamoeba histolytica): > 1.8 µM

SMILES: Clc1ccc(C2ON=C(c3ccccc3Cl)O2)cc1Cl (stereo unspecified)
- IC50 [1]: > 100 µM
- selectivity ratio [2]: > 124
- IC50 (Entamoeba histolytica): 0.81 µM

SMILES: CCC1(c2cccc(Cl)c2)ON=C(c2ccccc2Cl)O1 (stereo unspecified)
- IC50 [1]: > 100 µM
- selectivity ratio [2]: > 55.5
- IC50 (Entamoeba histolytica): > 1.8 µM

SMILES: Clc1ccc(C2=NOC(c3ccccc3Cl)O2)cc1 (stereo unspecified)
- IC50 [1]: > 100 µM
- selectivity ratio [2]: > 208
- IC50 (Entamoeba histolytica): 0.48 µM

SMILES: Clc1cccc(C2ON=C(c3ccccc3Cl)O2)c1 (stereo unspecified)
- IC50 [1]: > 100 µM
- selectivity ratio [2]: > 139
- IC50 (Entamoeba histolytica): 0.72 µM

SMILES: CC1(c2cccc(Br)c2)ON=C(c2cccc(Cl)c2)O1 (stereo unspecified)
- IC50 [1]: > 100 µM
- selectivity ratio [2]: > 55.5
- IC50 (Entamoeba histolytica): > 1.8 µM

SMILES: Clc1ccc(C2=NOC(c3ccc(Cl)c(Cl)c3)O2)cc1 (stereo unspecified)
- IC50 [1]: > 100 µM
- selectivity ratio [2]: > 88.5
- IC50 (Entamoeba histolytica; [3]): 1.13 µM

SMILES: CC1(c2cccc(Br)c2)ON=C(c2ccccc2Cl)O1 (stereo unspecified)
- IC50 [1]: > 100 µM
- selectivity ratio [2]: > 55.5
- IC50 (Entamoeba histolytica): > 1.8 µM

SMILES: Clc1cccc(C2=NOC(c3cccc(Cl)c3)O2)c1 (stereo unspecified)
- IC50 [1]: > 100 µM
- selectivity ratio [2]: > 110
- IC50 (Entamoeba histolytica; [3]): 0.91 µM

SMILES: Clc1cccc(C2=NOC(c3ccc(Cl)c(Cl)c3)O2)c1 (stereo unspecified)
- IC50 [1]: > 100 µM
- selectivity ratio [2]: > 82.6
- IC50 (Entamoeba histolytica): 1.21 µM
